Results gathered from unrelated publications.
Lines come from different studies, so protocols differ.
Technique: competition with immobilised ligand
RPS6KA1 N-terminal kinase domain: Ribosomal protein S6 kinase alpha-1, N-terminal kinase domain (RPS6KA1, Homo sapiens, UniProt Q15418)
RPS6KA1 C-terminal kinase domain: Ribosomal protein S6 kinase alpha-1, C-terminal kinase domain (RPS6KA1, Homo sapiens, UniProt Q15418)

SMILES	target	assay	setting	remaining binding
CCCCN(CCCC)C(=O)CN1C[C@H](c2cc(OC)c3c(c2)OCO3)[C@@H](C(=O)O)[C@@H]1CC(C)(C)CCC	RPS6KA1 N-terminal kinase domain	cell-free assay	1 µM	97.7%
C[C@H]1CCN(c2nccc(-c3cnn4ncccc34)n2)C1	RPS6KA1 N-terminal kinase domain	binding	1 µM	94%
CO[C@@H](C)c1c(Nc2ccc([C@@H](N(C)C(=O)C3CCS(=O)(=O)CC3)C(F)(F)F)cc2)cnc2cc(Cl)nn12	RPS6KA1 C-terminal kinase domain	cell-free assay	1 µM	99%
COc1cnc(Nc2cccc(S(N)(=O)=O)c2)nc1N1CCN(c2ccccc2)C(=O)C1	RPS6KA1 N-terminal kinase domain	binding	1 µM	100%
O=C(Nc1c[nH]nc1C(=O)NC1CCNCC1)c1cc(F)cc(F)c1	RPS6KA1 N-terminal kinase domain	binding	1 µM	100%
CS(=O)(=O)NCC[C@H](NC(=O)c1cncc2c1cnn2-c1ccc(F)cc1)c1ccnc(S(C)(=O)=O)c1	RPS6KA1 N-terminal kinase domain	cell-free assay	1 µM	100%
N[C@H]1CCN(c2nccc(-c3cnn4ncccc34)n2)C1	RPS6KA1 C-terminal kinase domain	binding	1 µM	99%
Nc1ncc2c(n1)-c1c([nH]c3ccc(C#CC4CC4)cc13)CCCC2	RPS6KA1 C-terminal kinase domain	binding	1 µM	86%
Cc1cnc(Nc2ccc(C(=O)N3CCC(N4CCCC4)CC3)cc2)nc1-c1cc2ccccc2s1	RPS6KA1 C-terminal kinase domain	binding	1 µM	74%
F[C@@H]1CCN(c2nccc(-c3cnn4ncccc34)n2)C1	RPS6KA1 N-terminal kinase domain	binding	1 µM	100%
COc1cc(-c2cn(C3CCc4c(F)cccc4N(CC(F)(F)F)C3=O)nn2)ccc1-n1cnc(C)c1 (stereo not drawn)	RPS6KA1 C-terminal kinase domain	cell-free assay	1 µM	100%
O=C(NCCCN1CCOCC1)c1ccc(Nc2nccc(-c3cc4ccccc4s3)n2)cc1	RPS6KA1 N-terminal kinase domain	binding	1 µM	87%
COc1cnc(Nc2cccc(S(N)(=O)=O)c2)nc1N1CCN(c2ccccc2)CC1	RPS6KA1 C-terminal kinase domain	binding	1 µM	83%
CN(C)c1ncc(F)c(-c2cnn3ncccc23)n1	RPS6KA1 N-terminal kinase domain	binding	1 µM	100%
C[C@@H](c1ccc(-n2cnc3c(N)ncnc32)cc1)N1CCc2nn(C)c(Cc3ccccc3)c2C1=O	RPS6KA1 N-terminal kinase domain	binding	0.1 µM	96%
O=C(NCc1ncc(C(F)(F)F)cc1Cl)c1ccc2c(c1)C1(CCS(=O)(=O)CC1)[C@H](C1CC1)N2S(=O)(=O)c1ccc(F)cc1	RPS6KA1 N-terminal kinase domain	cell-free assay	1 µM	100%
CN(CCCC(F)(F)F)c1nccc(-c2cnn3ncccc23)n1	RPS6KA1 N-terminal kinase domain	binding	1 µM	100%
Cc1nccc(COC(=O)N2C[C@@H]3[C@@H](CNC(=O)c4ccc5[nH]nnc5c4)[C@@H]3C2)n1	RPS6KA1 C-terminal kinase domain	cell-free assay	1 µM	96%
c1cnn2ncc(-c3ccnc(N4CCC45COC5)n3)c2c1	RPS6KA1 C-terminal kinase domain	binding	1 µM	56%
O=C(NCCCN1CCOCC1)c1ccc(Nc2ncc(Cl)c(-c3ccc(Cl)s3)n2)cc1	RPS6KA1 C-terminal kinase domain	binding	1 µM	72%
FC(F)(F)Oc1cccc(-c2cnc3ccc(-c4ccncc4)nn23)c1	RPS6KA1 N-terminal kinase domain	binding	5 µM	63%
